ChEMBL document CHEMBL1157541, “Identification and characterization of 4-chloro-N-(2-{[5-trifluoromethyl)-2-pyridyl]sulfonyl}ethyl)benzamide (GSK3787), a selective and irreversible peroxisome proliferator-activated receptor delta (PPARdelta) antagonist” (J Med Chem, 2010)
Active and inactive are the calls of the source. The rule behind the calls is not given here.

Assays:
[1] = target: T1, Peroxisome proliferator-activated receptor alpha (Homo sapiens, UniProt Q07869); assay: Displacement of [3H]GW2433 from human PPARalpha receptor by ligand displacement assay
T1 sequence (Q07869 whole entry): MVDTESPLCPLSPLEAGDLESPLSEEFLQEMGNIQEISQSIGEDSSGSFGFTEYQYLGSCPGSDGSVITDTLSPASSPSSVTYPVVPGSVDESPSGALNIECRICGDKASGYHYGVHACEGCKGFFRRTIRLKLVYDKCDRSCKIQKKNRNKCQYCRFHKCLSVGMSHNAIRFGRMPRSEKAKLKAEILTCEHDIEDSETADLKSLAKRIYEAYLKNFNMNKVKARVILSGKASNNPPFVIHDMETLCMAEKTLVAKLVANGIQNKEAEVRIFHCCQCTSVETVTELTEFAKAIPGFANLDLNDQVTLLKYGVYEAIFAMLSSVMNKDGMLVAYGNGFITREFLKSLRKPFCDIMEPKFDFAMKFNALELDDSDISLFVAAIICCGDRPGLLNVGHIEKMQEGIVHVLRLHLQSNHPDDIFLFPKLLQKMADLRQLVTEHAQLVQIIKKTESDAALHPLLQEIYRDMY

[2] = target: T2, Peroxisome proliferator-activated receptor gamma (Homo sapiens, UniProt P37231); assay: Inhibition of human PPARgamma receptor by ligand displacement assay
T2 sequence (P37231 whole entry): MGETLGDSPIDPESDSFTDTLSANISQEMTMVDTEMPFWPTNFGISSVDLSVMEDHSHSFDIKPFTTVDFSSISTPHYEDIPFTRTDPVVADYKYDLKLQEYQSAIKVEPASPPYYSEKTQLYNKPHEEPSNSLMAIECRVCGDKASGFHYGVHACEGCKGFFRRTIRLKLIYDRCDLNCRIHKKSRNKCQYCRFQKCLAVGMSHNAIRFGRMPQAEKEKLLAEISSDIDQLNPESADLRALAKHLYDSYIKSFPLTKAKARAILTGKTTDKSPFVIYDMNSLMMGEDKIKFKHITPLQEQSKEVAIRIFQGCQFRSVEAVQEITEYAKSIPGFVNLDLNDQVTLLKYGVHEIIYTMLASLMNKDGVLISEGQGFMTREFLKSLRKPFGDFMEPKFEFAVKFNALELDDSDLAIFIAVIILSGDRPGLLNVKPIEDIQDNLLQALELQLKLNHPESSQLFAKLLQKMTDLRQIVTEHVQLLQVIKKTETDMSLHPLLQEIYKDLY

[3] = target: T3, Peroxisome proliferator-activated receptor delta (Homo sapiens, UniProt Q03181); assay: Inhibition of human PPARdelta receptor by ligand displacement assay
T3 sequence (Q03181 whole entry): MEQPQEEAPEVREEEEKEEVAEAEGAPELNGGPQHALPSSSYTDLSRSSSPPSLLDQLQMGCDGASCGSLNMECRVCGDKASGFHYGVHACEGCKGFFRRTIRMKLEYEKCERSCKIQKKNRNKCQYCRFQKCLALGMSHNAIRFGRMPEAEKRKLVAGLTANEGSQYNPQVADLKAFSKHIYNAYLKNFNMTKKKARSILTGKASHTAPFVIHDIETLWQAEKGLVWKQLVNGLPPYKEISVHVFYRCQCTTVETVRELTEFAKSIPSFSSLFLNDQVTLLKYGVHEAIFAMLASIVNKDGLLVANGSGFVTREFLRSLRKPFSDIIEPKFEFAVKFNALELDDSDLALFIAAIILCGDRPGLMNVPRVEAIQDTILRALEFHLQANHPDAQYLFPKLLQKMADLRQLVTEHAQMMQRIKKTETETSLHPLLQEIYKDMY

[4] = target: T3, Peroxisome proliferator-activated receptor delta
Homo sapiens [5] = species: Homo sapiens; assay: Inhibition of against 2-(4-((2-(3-fluoro-4-(trifluoromethyl)phenyl)-4-methylthiazol-5-yl)methylthio)-2-methylphenoxy)acetic acid-induced CPT1a gene expression in human skeletal muscle cell at 10 to 10000 nM; assay type: functional
Outline: (§1)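 Human skeletal muscle cells were stimulated with PPARδ agonist to induce transcription of the target genes CPT1a and PDK4. Compound was co-tested at various doses, and antagonism of the agonist-stimulated expression was read out.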

Homo sapiens [6] = species: Homo sapiens; assay: Inhibition of against 2-(4-((2-(3-fluoro-4-(trifluoromethyl)phenyl)-4-methylthiazol-5-yl)methylthio)-2-methylphenoxy)acetic acid-induced PDK4 gene expression in human skeletal muscle cell at 10 to 10000 nM; assay type: functional; outline: as §1
Homo sapiens [7] = species: Homo sapiens; assay: Inhibition of CPT1a gene expression in human skeletal muscle cell at 10 to 10000 nM; assay type: functional
Outline: (§2)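 Human skeletal muscle cells were treated with compound at various doses without added agonist. Basal CPT1a and PDK4 transcript expression was assessed.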

Homo sapiens [8] = species: Homo sapiens; assay: Inhibition of PDK4 gene expression in human skeletal muscle cell at 10 to 10000 nM; assay type: functional; outline: as §2
SW480 = assay: Antiproliferative against human SW480 cells at 10 uM; assay type: functional, cell-based
Outline: (§3)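 Colorectal lines (SW480, HCT116, DLD1, RKO) and non-colorectal lines (A549, HEK293) were incubated with compound for 3 days at concentrations up to 10 μM. Proliferation was compared with DMSO vehicle. Staurosporine and actinomycin D served as positive controls.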

HCT-116 = assay: Antiproliferative against human HCT116 cells at 10 uM; assay type: functional, cell-based; outline: as §3
DLD-1 = assay: Antiproliferative against human DLD1 cells at 10 uM; assay type: functional, cell-based; outline: as §3
RKO = assay: Antiproliferative against human RKO cells at 10 uM; assay type: functional, cell-based; outline: as §3
A549 = assay: Antiproliferative against human A549 cells at 10 uM; assay type: functional, cell-based; outline: as §3
HEK293 = assay: Antiproliferative against human HEK293 cells at 10 uM; assay type: functional, cell-based; outline: as §3
[9] = Clearance in C57BL/6 mouse at 0.5 mg/kg, iv; assay type: ADME, organism-based; set-up: dose 0.5 mg/kg, route intravenous; settings: in vivo
Outline: (§4)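 Male C57BL/6 mice were dosed intravenously at 0.5 mg/kg and orally at 10 mg/kg. Clearance and Vss were taken from the iv arm. Cmax, AUCinf, half-life and oral bioavailability were taken from the oral arm. Values are given as mean ± deviation.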

[10] = Volume of distribution at steady state in C57BL/6 mouse at 0.5 mg/kg, iv; assay type: ADME, organism-based; set-up: dose 0.5 mg/kg, route intravenous; settings: in vivo, read-out: Vdss; outline: as §4
[11] = Cmax in C57BL/6 mouse at 10 mg/kg, po; assay type: ADME, organism-based; set-up: dose 10 mg/kg, route oral; settings: in vivo; outline: as §4
[12] = AUC (0 to infinity) in C57BL/6 mouse at 10 mg/kg, po; assay type: ADME, organism-based; set-up: dose 10 mg/kg, route oral, time infinity; settings: plasma; outline: as §4
[13] = Half life in C57BL/6 mouse at 10 mg/kg, po; assay type: ADME, organism-based; set-up: dose 10 mg/kg, route oral; settings: in vivo; outline: as §4
[14] = Oral bioavailability in C57BL/6 mouse at 10 mg/kg; assay type: ADME, organism-based; settings: in vivo; outline: as §4

CC(C)Cc1ccc(C(=O)NCCS(=O)(=O)c2ccc(C(F)(F)F)cn2)cc1
IC50 [1]: > 10000 nM
IC50 [2]: > 10000 nM
IC50 [3]: 316 nM
IC50 [4]: 200 nM

O=C(NCCCS(=O)(=O)c1ccc(C(F)(F)F)cn1)c1ccc(OC(F)(F)F)cc1
IC50 [1]: > 10000 nM
IC50 [2]: > 10000 nM
IC50 [3]: 1260 nM

O=C(NCCS(=O)(=O)c1ccc(C(F)(F)F)cn1)c1ccc(C2CCCCC2)cc1
IC50 [1]: > 10000 nM
IC50 [2]: > 10000 nM
IC50 [3]: 1000 nM

O=C(NCCS(=O)(=O)c1ccc(C(F)(F)F)cn1)c1ccc(-c2ccccc2)cc1
IC50 [2]: > 10000 nM
IC50 [3]: 200 nM
IC50 [4]: 251 nM

O=C(NCCS(=O)(=O)c1ccccn1)c1ccc(Cl)cc1
IC50 [1]: > 10000 nM
IC50 [2]: > 10000 nM
IC50 [3]: > 10000 nM

O=C(NCCS(=O)(=O)c1ccc(C(F)(F)F)cn1)c1ccc(Cl)cc1Cl
IC50 [1]: > 10000 nM
IC50 [2]: > 10000 nM
IC50 [3]: 158 nM
IC50 [4]: 200 nM

Cc1ccc(S(=O)(=O)CCNC(=O)c2ccc(Cl)cc2)nc1
IC50 [1]: > 10000 nM
IC50 [2]: > 10000 nM
IC50 [3]: > 10000 nM

COC(=O)c1sccc1S(=O)(=O)Nc1ccc(Nc2ccccc2)cc1OC
IC50 [1]: > 10000 nM
IC50 [2]: > 10000 nM

Cc1cc(C(=O)NCCS(=O)(=O)c2ccc(C(F)(F)F)cn2)ccc1Cl
IC50 [1]: > 10000 nM
IC50 [2]: > 10000 nM
IC50 [3]: 126 nM
IC50 [4]: 251 nM

O=C(NCCS(=O)(=O)c1ccc(C(F)(F)F)cn1)c1ccc(Cl)c(Br)c1
IC50 [1]: > 10000 nM
IC50 [2]: > 10000 nM
IC50 [3]: 126 nM
IC50 [4]: 251 nM

O=C(NCCS(=O)(=O)c1ccc(C(F)(F)F)cn1)c1ccc(Cl)cc1
IC50 [1]: > 10000 nM
IC50 [2]: > 10000 nM
IC50 [3]: 200 nM
Activity (Homo sapiens [5]): Active
Activity (Homo sapiens [6]): Active
Activity (Homo sapiens [7]): Active
Activity (Homo sapiens [8]): inactive
Activity (SW480): inactive
Activity (HCT-116): inactive
Activity (DLD-1): inactive
Activity (RKO): inactive
Activity (A549): inactive
Activity (HEK293): inactive
clearance [9]: 39 mL/min/kg
Vd [10]: 1.7 L/kg
Cmax [11]: 881 ng/mL
AUC(0-inf) [12]: 3340 ng·h/mL
half-life [13]: 2.7 h
bioavailability [14]: 77%
IC50 [4]: 126 nM

O=C(NCCCS(=O)(=O)c1ccc(C(F)(F)F)cn1)c1ccc(Cl)cc1
IC50 [1]: > 10000 nM
IC50 [2]: > 10000 nM
IC50 [3]: > 10000 nM

O=C(NCCS(=O)(=O)c1ccc(C(F)(F)F)cn1)c1ccc(Br)cc1F
IC50 [1]: > 10000 nM
IC50 [2]: > 10000 nM
IC50 [3]: 50.1 nM
IC50 [4]: 79.4 nM

O=C(NCCS(=O)(=O)c1ccc(C(F)(F)F)cn1)c1ccc(OC(F)(F)F)cc1
IC50 [1]: > 10000 nM
IC50 [2]: > 10000 nM
IC50 [3]: 100 nM
